Laboratory results: ChEMBL document CHEMBL5335782, “Discovery of new imidazotetrazinones with potential to overcome tumor resistance” (Eur J Med Chem, 2023)
The source made the active and inactive calls. No cut-off for these calls is given here.

Legend:
[1] = Antiproliferative activity against human U373V cells assessed as inhibition of cell growth measured […] by MTT assay; format: functional
Summary of the method: (§1)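 Cells seeded at 6.5×10^2/well, left overnight, then exposed to vehicle or agent (n = 4-8; final 0.5–1000 μM; DMSO stocks of 50 or 10 mM diluted in medium). MTT read at time of addition and after 6 days at 37 °C, 5% CO₂. MTT 0.4 mg/mL for 4 h, formazan taken up in DMSO, A550. GI50 from non-linear regression; mean ± SD of >3 experiments.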

[2] = Antiproliferative activity against MGMT-expressing human U373M cells assessed as inhibition of cell growth measured after […] by MTT assay; format: functional; summary of the method: as §1
HCT-116 [3] = assay: Antiproliferative activity against MMR-deficient human HCT-116 cells assessed as inhibition of cell growth measured after […] by MTT assay; format: functional; summary of the method: as §1
[4] = Selectivity ratio of GI50 for cytotoxicity against human MRC5 cells to GI50 for antiproliferative activity against MMR-deficient human HCT-116 cells; format: toxicity, cell-based; conditions: MRC5 cells versus MMR-deficient HCT-116 cells, read-out: RatioGI50
U373V [5] = assay: Inhibition of cell colony formation in human U373V cells at 20 to 50 uM incubated for 24 hrs followed by drug removal and incubation in medium for 14 days; format: functional, cell-based; conditions: dose 20-50 µM
Summary of the method: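 Clonogenic survival: exponentially growing cells seeded in triplicate at 400 cells/well, attached overnight, then exposed for 24 h to 0, 2, 20 or 50 μM agent. Medium then replaced with drug-free medium for 14 days, or until control colonies held ≥50 cells. Colonies fixed in cold methanol, stained with 0.5% methylene blue, counted, and expressed relative to control. 2–3 experiments.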

U373V [6] = assay: Induction of cell cycle arrest in human U373V cells assessed as accumulation of cells at G2/M phase at 100 uM measured after 120 hrs by propidium iodide staining based flow cytometry; format: functional
[7] = Induction of cell cycle arrest in human U373V cells assessed as accumulation of cells at pre-G1 phase at 100 uM measured after 120 hrs by propidium iodide staining based flow cytometry (reference value: 1%); format: functional
U373M [8] = assay: Induction of cell cycle arrest in MGMT-expressing human U373M cells at 100 uM measured after 120 hrs by propidium iodide staining based flow cytometry; format: functional
HCT-116 [9] = assay: Induction of cell cycle arrest in MMR-deficient human HCT-116 cells at 100 uM measured after 120 hrs by propidium iodide staining based flow cytometry; format: functional
[10] = Half life of the compound in phosphate buffered saline at pH 7.4 by 1H NMR spectroscopic analysis; format: physicochemical
Summary of the method: (§2)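 Half-life followed by ¹H NMR spectroscopy in phosphate buffers at pH 7.4 or 5.5.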

[11] = Half life of the compound in phosphate buffered saline at pH 5.5 by 1H NMR spectroscopic analysis; format: physicochemical; summary of the method: as §2
[12] = Half life of the compound in phosphate buffered saline at pH 7.4 by LC-MS analysis; format: physicochemical
Summary of the method: (§3)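 Half-life in phosphate buffers at pH 5, 6.8 or 7.4 followed by LC-MS; mean of two independent experiments.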

[13] = Half life of the compound in phosphate buffered saline at pH 6.8 by LC-MS analysis; format: physicochemical; summary of the method: as §3
[14] = Half life of the compound in phosphate buffered saline at pH 5 by LC-MS analysis; format: physicochemical; summary of the method: as §3
[15] = Half life in human plasma; format: ADME, cell-free
[16] = Half life in rat plasma; format: ADME, cell-free
[17] = Intrinsic clearance in human liver microsomes in presence of NADPH; format: ADME, Microsome; conditions: read-out: CLH
[18] = Half life in human liver microsomes in presence of NADPH; format: ADME, Microsome
[19] = Intrinsic clearance in human liver microsomes in absence of NADPH; format: ADME, Microsome; conditions: read-out: CLH
[20] = Half life in human liver microsomes in absence of NADPH; format: ADME, Microsome
[21] = Intrinsic clearance in rat liver microsomes in presence of NADPH; format: ADME, Microsome; conditions: read-out: CLH
[22] = Half life in rat liver microsomes in presence of NADPH; format: ADME, Microsome
[23] = Intrinsic clearance in rat liver microsomes in absence of NADPH; format: ADME, Microsome; conditions: read-out: CLH
[24] = Half life in rat liver microsomes in absence of NADPH; format: ADME, Microsome
[25] = Permeability of the compound measured after 6 hrs by PAMPA assay; format: ADME; conditions: read-out: permeability
Summary of the method: (§4)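 PAMPA passive-diffusion assay run as contract research under the provider's protocols, with control compounds. After 6 h incubation, permeability (Pe) and percentage recovery determined.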

[26] = Permeability of the compound assessed as drug recovery measured after 6 hrs by PAMPA assay; format: ADME; conditions: read-out: Drug recovery; summary of the method: as §4
[27] = Ratio of permeability across dog MDCK cells transfected with MDR1 to permeability across wild type dog MDCK cells; format: ADME, cell-based, Canis lupus familiaris
[28] = Apparent elimination half life in human
[29] = Apparent elimination half life in human plasma
U373V [30] = assay: Induction of cell cycle arrest in human U373V cells assessed as accumulation of cells at S phase at 100 uM measured after 120 hrs by propidium iodide staining based flow cytometry; format: functional
U373M [31] = assay: Induction of cell cycle arrest in MGMT-expressing human U373M cells assessed as accumulation of cells at S phase at 100 uM measured after 120 hrs by propidium iodide staining based flow cytometry; format: functional
[32] = Induction of cell cycle arrest in MGMT-expressing human U373M cells assessed as accumulation of cells at G2/M phase at 100 uM measured after 120 hrs by propidium iodide staining based flow cytometry (Rvb ~ 15%); format: functional
U373V [33] = assay: Induction of cell cycle arrest in human U373V cells assessed as accumulation of cells at sub-G1 phase at 100 uM measured after 120 hrs by propidium iodide staining based flow cytometry; format: functional
U373M [34] = assay: Induction of cell cycle arrest in MGMT-expressing human U373M cells assessed as accumulation of cells at sub-G1 phase at 100 uM measured after 120 hrs by propidium iodide staining based flow cytometry; format: functional
HCT-116 [35] = assay: Induction of cell cycle arrest in MMR-deficient human HCT-116 cells assessed as loss of cell cycle integrity at 100 uM measured after 120 hrs by propidium iodide staining based flow cytometry; format: functional
HCT-116 [36] = assay: Induction of cell cycle arrest in MMR-deficient human HCT-116 cells assessed as accumulation of cells at sub-G1 phase at 100 uM measured after 120 hrs by propidium iodide staining based flow cytometry (Rvb ~5%); format: functional
[37] = Drug metabolism in phosphate buffered saline assessed as Tmax of 5-(3-(prop-2-yn-1-yl)triaz-2-en-1-yl)-1H-imidazole-4-carboxamide at pH 7.4 by 1HNMR spectroscopy; format: ADME; conditions: buffer
[38] = Drug metabolism in phosphate buffered saline assessed as half life of 5-(3-(prop-2-yn-1-yl)triaz-2-en-1-yl)-1H-imidazole-4-carboxamide at pH 7.4 by 1HNMR spectroscopy; format: ADME; conditions: buffer

Cn1nnc2c(C(N)=O)ncn2c1=O [TEMOZOLOMIDE]
GI50 [1]: 51.9 µM
GI50 [2]: 302 µM
GI50 (HCT-116 [3]): 291 µM
selectivity ratio [4]: 1.4
inhibition (U373V [5]): Active
Activity (U373V [6]): Active
Activity [7]: 9%
Activity (U373M [8]): inactive
Activity (HCT-116 [9]): inactive
half-life [10]: 1.53 h
half-life [11]: > 100 h
half-life [12]: 2.47 h
half-life [13]: 4.02 h
half-life [14]: > 8 h
half-life [15]: 0.33 h
half-life [16]: 0.298 h
microsomal CLint [17]: 27.3 µL/min/mg
half-life [18]: 0.848 h
microsomal CLint [19]: 23 µL/min/mg
half-life [20]: 1 h
microsomal CLint [21]: < 1 µL/min/mg
half-life [22]: > 8 h
microsomal CLint [23]: < 1 µL/min/mg
half-life [24]: > 8 h
Papp at 6 h [25]: 0.63 ×10⁻⁶ cm/s
recovery at 6 h [26]: 65.3%
Ratio [27]: 3.21
half-life [28]: 1.8 h
t1/2 [29]: 0.25 h

C#CCn1nnc2c(C(N)=O)ncn2c1=O
GI50 [1]: 30 µM
GI50 [2]: 26.6 µM
GI50 (HCT-116 [3]): 28.1 µM
Activity (U373V [6]): Active
Activity (U373V [30]): Active
Activity (U373M [31]): Active
Activity [32]: 33%
Activity (U373V [33]): Active
Activity (U373M [34]): Active
Activity (HCT-116 [35]): Active
Activity (HCT-116 [36]): 96%
half-life [10]: 0.817 h
half-life [12]: 1.92 h
half-life [13]: 3.86 h
half-life [14]: > 8 h
half-life [15]: 0.242 h
half-life [16]: 0.432 h
microsomal CLint [17]: 18.1 µL/min/mg
half-life [18]: 1.3 h
microsomal CLint [19]: 25.2 µL/min/mg
half-life [20]: 0.918 h
microsomal CLint [21]: 35.5 µL/min/mg
half-life [22]: 0.655 h
microsomal CLint [23]: 29.2 µL/min/mg
half-life [24]: 0.812 h
Papp at 6 h [25]: 1.38 ×10⁻⁶ cm/s
recovery at 6 h [26]: 6.9%
Ratio [27]: 0.93
Tmax [37]: 2 h
t1/2 [38]: 4.5 h
